From ChEMBL document CHEMBL1153783, “Synthesis and vasodilatory activity of some amide derivatives of 6-(4-carboxymethyloxyphenyl)-4,5-dihydro-3(2H)-pyridazinone” (Eur J Med Chem, 2009)

What was measured:
Aorta [1] = assay: Vasodilatory activity in Wistar rat thoracic aortic ring assessed as inhibition of phenylephrine-induced contraction at 10 uM treated after phenylephrine challenge; assay type: functional
Method in brief: (§1)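 Thoracic aortic rings were taken from Wistar rats of either sex (300–400 g) and held in PSS at 37 °C under O2/CO2 (95:5), equilibrated ≥90 min. Rings were precontracted with 10^-6 M phenylephrine, then given cumulative additions of 10^-8 to 10^-5 M at 30 min intervals, one compound per ring. Relaxation was read as % of initial contraction. A sigmoidal fit gave pD2 and Emax, reported as mean ± SEM of 4 or 8 experiments.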

Aorta [2] = assay: Vasodilatory activity in Wistar rat thoracic aortic ring assessed as inhibition of phenylephrine-induced contraction treated after phenylephrine challenge; assay type: functional, tissue-based; conditions: for IC50: Rattus norvegicus, Wistar, Aorta; method in brief: as §1
Aorta [3] = assay: Ratio of hydralazine IC50 to compound IC50 for inhibition of phenylephrine-induced contraction in Wistar rat thoracic aortic ring; assay type: functional
Aorta [4] = assay: Ratio of SK&F-93741 IC50 to compound IC50 for inhibition of phenylephrine-induced contraction in Wistar rat thoracic aortic ring; assay type: functional

| IC50 (Aorta [2]) [nM] | Compound | Emax at 10 µM (Aorta [1]) [%] | pD2 (Aorta [2]) | Ratio IC50 (Aorta [3]) | Ratio IC50 (Aorta [4]) |
| --- | --- | --- | --- | --- | --- |
|  | O=C1CCC(c2ccc(OCC(=O)n3ccnc3)cc2)=NN1 | 3.7 |  |  |  |
|  | CC1CC(=O)NN=C1c1ccc(OCC(=O)n2ccnc2)cc1 (stereo not drawn) | 32 |  |  |  |
|  | CN1CCN(C(=O)COc2ccc(C3=NNC(=O)CC3)cc2)CC1 | 23.9 |  |  |  |
| 910 | O=C1CCC(c2ccc(OCC(=O)N3CCCCC3)cc2)=NN1 | 61.6 | 5.9 |  |  |
|  | O=C(COc1ccc(C2=NN(c3ccccc3)C(=O)CC2)cc1)N1CCCCC1 | 16.2 |  |  |  |
|  | CC1CC(=O)NN=C1c1ccc(OCC(=O)N2CCCCC2)cc1 (stereo not drawn) | 29.8 |  |  |  |
|  | O=C1CCC(c2ccc(OCC(=O)N3CCOCC3)cc2)=NN1 | 41.8 |  |  |  |
|  | CC1CC(=O)NN=C1c1ccc(OCC(=O)N2CCOCC2)cc1 (stereo not drawn) | 17.6 |  |  |  |
| 1020 | O=C1CCC(c2ccc(OCC(=O)N3CCCC3)cc2)=NN1 | 52.2 | 5.9 |  |  |
| 51 | O=C(COc1ccc(C2=NN(c3ccc(F)cc3)C(=O)CC2)cc1)N1CCCC1 | 61.8 | 7.2 | 4.5 | 1.7 |
|  | CC1CC(=O)NN=C1c1ccc(OCC(=O)N2CCCC2)cc1 (stereo not drawn) | 21.7 |  |  |  |
|  | CC(=O)Nc1ccc(C2=NNC(=O)CC2C)cc1 (stereo not drawn) | 61.1 | 7 |  |  |
|  | NNc1nncc2ccccc12 [HYDRALAZINE] | 55 | 6.6 |  |  |
